Active and inactive are the calls of the source. The rule behind the calls is not given here.
How the values were obtained:
P388 [1] = test: Antitumor activity against mouse P388 cells allografted in mouse assessed as survival at 1.8 mg/kg/day after 1 day; format: functional, organism-based
Summary of the method: (§1)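 P388 ascites implanted ip in mice; sulfate salts dosed either daily or as a single dose on day 1, 10 animals per group. Survivors per total were recorded, median life span was calculated using all deaths and survivors, and percent increase of life span was reported.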

Mus musculus = test: Antitumor activity against Gardner lymphosarcoma cell in po dosed mouse; format: functional, organism-based
P388 [2] = test: Antitumor activity against mouse P388 cells allografted in mouse assessed as survival at 0.10 mg/kg/day administered from day 1 to day 9; format: functional, organism-based; summary of the method: as §1
Leukemia cell [3] = test: Antitumor activity against human leukemia cells allografted in human assessed as remission of nonlymphocytic leukemia at 3 to 4 mg/m'2, iv once weekly dosed through push technique; format: functional, organism-based
Leukemia cell [4] = test: Antitumor activity against human leukemia cells allografted in human assessed as remission of acute lymphocytic leukemia at 3 to 4 mg/m'2, iv once weekly dosed through push technique; format: functional, organism-based
P388 [5] = test: Antitumor activity against mouse P388 cells allografted in mouse assessed as survival at 4 mg/kg/day after 1 day; format: functional, organism-based; summary of the method: as §1
sarcoma = test: Antitumor activity against mouse Ridgeway osteogenic sarcoma cell allografted in po dosed mouse; format: functional, organism-based
P388 [6] = test: Antitumor activity against mouse P388 cells allografted in mouse assessed as survival at 2.7 mg/kg/day after 1 day; format: functional, organism-based; summary of the method: as §1
[7] = Antitumor activity against mouse Gardner lymphosarcoma cell allografted in mouse at 1.0 to 2.0 mg/kg/day, ip; format: functional; conditions: route intraperitoneal
Summary of the method: (§2)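 Sulfate salts given ip on days 1-9 against ROS and GLS in mice; tumor growth scored as percent inhibition versus controls (+++ = 75-100%, ++ = 50-75%, ± = under 25%).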

[8] = Antitumor activity against mouse Ridgeway osteogenic sarcoma cells allografted in mouse at 1 to 2 mg/kg/day, ip; format: functional; conditions: route intraperitoneal; summary of the method: as §2

Structure (SMILES) | Activity (P388 [1]) | Activity (Mus musculus) | Activity (P388 [2]) | Activity (Leukemia cell [3]) | Activity (Leukemia cell [4]) | Activity (P388 [5]) | Activity (sarcoma) | Activity (P388 [6]) | TGI [7] [%] | TGI [8] [%]
CC[C@]1(O)C[C@@H]2CN(CCc3c([nH]c4ccccc34)[C@@](C(=O)OC)(c3cc4c(cc3OC)N(C)[C@H]3[C@@](O)(C(N)=O)[C@H](O)[C@]5(CC)C=CCN6CC[C@]43[C@@H]65)C2)C1 | inactive | inactive | inactive | Active | Active | inactive | inactive | inactive |  | 
CC[C@]1(O)C[C@@H]2C[C@H](c3cc4c(cc3OC)N(C)[C@H]3[C@@](O)(C(N)=O)[C@H](O)[C@]5(CC)C=CCN6CC[C@]43[C@@H]65)c3[nH]c4ccccc4c3CCN(C2)C1.O=S(=O)(O)O |  |  |  |  |  |  |  |  | <25 | <25
CC[C@]1(O)C[C@@H]2C[C@H](c3cc4c(cc3OC)N(C)[C@H]3[C@@](O)(C(=O)NN)[C@H](O)[C@]5(CC)C=CCN6CC[C@]43[C@@H]65)c3[nH]c4ccccc4c3CCN(C2)C1 |  |  |  |  |  |  |  |  | <25 | <25
